Columns and labels:
Liver [1] = assay: Biodistribution in ddY mouse liver at 13.2 to 20.6 kBq, iv measured at 10 mins by gamma counting analysis; assay type: ADME, organism-based; conditions: in vivo
Procedure, shortened: (§1)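 Male ddY mice, 5 weeks old, received the 125I-labelled tracer (13.2–20.6 kBq) intravenously in the tail vein, in 100 µL saline containing ethanol. Animals were sacrificed at 2, 10, 30 and 60 min. Tissue radioactivity is expressed as %ID/g, mean (SD) of 5 animals.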

Intestine [2] = assay: Biodistribution in ddY mouse intestine at 13.2 to 20.6 kBq, iv measured at 60 mins by gamma counting analysis; assay type: ADME, organism-based; conditions: in vivo, 1 h; procedure, shortened: as §1
Blood [3] = assay: Biodistribution in ddY mouse blood at 13.2 to 20.6 kBq, iv measured at 30 mins by gamma counting analysis; assay type: ADME, organism-based; conditions: in vivo, 0.5 h; procedure, shortened: as §1
Spleen [4] = assay: Biodistribution in ddY mouse spleen at 13.2 to 20.6 kBq, iv measured at 10 mins by gamma counting analysis; assay type: ADME, organism-based; conditions: in vivo; procedure, shortened: as §1
Blood [5] = assay: Biodistribution in ddY mouse blood at 13.2 to 20.6 kBq, iv measured at 10 mins by gamma counting analysis; assay type: ADME, organism-based; conditions: in vivo; procedure, shortened: as §1
Pancreas [6] = assay: Biodistribution in ddY mouse pancreas at 13.2 to 20.6 kBq, iv measured at 30 mins by gamma counting analysis; assay type: ADME, organism-based; conditions: in vivo, 0.5 h; procedure, shortened: as §1
Stomach [7] = assay: Biodistribution in ddY mouse stomach at 13.2 to 20.6 kBq, iv measured per organ at 10 mins by gamma counting analysis; assay type: ADME, organism-based; conditions: in vivo
Procedure, shortened: (§2)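 Male ddY mice, 5 weeks old, were injected in the tail vein with the 125I tracer (13.2–20.6 kBq) in 100 µL saline containing ethanol. Sacrifice at 2, 10, 30 and 60 min. Stomach radioactivity is expressed as %ID per whole organ, mean (SD) of 5 animals.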

Lung [8] = assay: Biodistribution in ddY mouse lung at 13.2 to 20.6 kBq, iv measured at 2 mins by gamma counting analysis; assay type: ADME, organism-based; conditions: in vivo; procedure, shortened: as §1
Blood [9] = assay: Biodistribution in ddY mouse blood at 13.2 to 20.6 kBq, iv measured at 60 mins by gamma counting analysis; assay type: ADME, organism-based; conditions: in vivo, 1 h; procedure, shortened: as §1
Blood [10] = assay: Biodistribution in ddY mouse blood at 13.2 to 20.6 kBq, iv measured at 2 mins by gamma counting analysis; assay type: ADME, organism-based; conditions: in vivo; procedure, shortened: as §1
Brain [11] = assay: Biodistribution in ddY mouse brain at 13.2 to 20.6 kBq, iv measured at 30 mins by gamma counting analysis; assay type: ADME, organism-based; conditions: in vivo, 0.5 h; procedure, shortened: as §1
[12] = 1-Octanol-PBS buffer partition coefficient, log P of the compound at 0.37 MBq after 2 mins by gamma counting analysis; assay type: physicochemical
Brain [13] = assay: Ratio of drug level in ddY mouse brain at 13.2 to 20.6 kBq, iv measured at 2 mins to drug level in ddY mouse brain at 13.2 to 20.6 kBq, iv measured at 60 mins; assay type: ADME, organism-based; conditions: in vivo
Procedure, shortened: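 Tail-vein injection of the 125I tracer (13.2–20.6 kBq, saline with ethanol) into male 5-week-old ddY mice. The ratio is brain uptake (%ID/g) at 2 min divided by brain uptake at 60 min, from groups of 5 animals.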

Heart [14] = assay: Biodistribution in ddY mouse heart at 13.2 to 20.6 kBq, iv measured at 10 mins by gamma counting analysis; assay type: ADME, organism-based; conditions: in vivo; procedure, shortened: as §1
Intestine [15] = assay: Biodistribution in ddY mouse intestine at 13.2 to 20.6 kBq, iv measured at 2 mins by gamma counting analysis; assay type: ADME, organism-based; conditions: in vivo; procedure, shortened: as §1
Liver [16] = assay: Biodistribution in ddY mouse liver at 13.2 to 20.6 kBq, iv measured at 60 mins by gamma counting analysis; assay type: ADME, organism-based; conditions: in vivo, 1 h; procedure, shortened: as §1
Intestine [17] = assay: Biodistribution in ddY mouse intestine at 13.2 to 20.6 kBq, iv measured at 30 mins by gamma counting analysis; assay type: ADME, organism-based; conditions: in vivo, 0.5 h; procedure, shortened: as §1
Pancreas [18] = assay: Biodistribution in ddY mouse pancreas at 13.2 to 20.6 kBq, iv measured at 10 mins by gamma counting analysis; assay type: ADME, organism-based; conditions: in vivo; procedure, shortened: as §1
Stomach [19] = assay: Biodistribution in ddY mouse stomach at 13.2 to 20.6 kBq, iv measured per organ at 30 mins by gamma counting analysis; assay type: ADME, organism-based; conditions: in vivo, 0.5 h; procedure, shortened: as §2
Heart [20] = assay: Biodistribution in ddY mouse heart at 13.2 to 20.6 kBq, iv measured at 2 mins by gamma counting analysis; assay type: ADME, organism-based; conditions: in vivo; procedure, shortened: as §1
Lung [21] = assay: Biodistribution in ddY mouse lung at 13.2 to 20.6 kBq, iv measured at 60 mins by gamma counting analysis; assay type: ADME, organism-based; conditions: in vivo, 1 h; procedure, shortened: as §1
Brain [22] = assay: Biodistribution in ddY mouse brain at 13.2 to 20.6 kBq, iv measured at 10 mins by gamma counting analysis; assay type: ADME, organism-based; conditions: in vivo; procedure, shortened: as §1
Spleen [23] = assay: Biodistribution in ddY mouse spleen at 13.2 to 20.6 kBq, iv measured at 30 mins by gamma counting analysis; assay type: ADME, organism-based; conditions: in vivo, 0.5 h; procedure, shortened: as §1
Liver [24] = assay: Biodistribution in ddY mouse liver at 13.2 to 20.6 kBq, iv measured at 30 mins by gamma counting analysis; assay type: ADME, organism-based; conditions: in vivo, 0.5 h; procedure, shortened: as §1
Kidney [25] = assay: Biodistribution in ddY mouse kidney at 13.2 to 20.6 kBq, iv measured at 60 mins by gamma counting analysis; assay type: ADME, organism-based; conditions: in vivo, 1 h; procedure, shortened: as §1
Heart [26] = assay: Biodistribution in ddY mouse heart at 13.2 to 20.6 kBq, iv measured at 30 mins by gamma counting analysis; assay type: ADME, organism-based; conditions: in vivo, 0.5 h; procedure, shortened: as §1
Kidney [27] = assay: Biodistribution in ddY mouse kidney at 13.2 to 20.6 kBq, iv measured at 2 mins by gamma counting analysis; assay type: ADME, organism-based; conditions: in vivo; procedure, shortened: as §1
Heart [28] = assay: Biodistribution in ddY mouse heart at 13.2 to 20.6 kBq, iv measured at 60 mins by gamma counting analysis; assay type: ADME, organism-based; conditions: in vivo, 1 h; procedure, shortened: as §1
Lung [29] = assay: Biodistribution in ddY mouse lung at 13.2 to 20.6 kBq, iv measured at 30 mins by gamma counting analysis; assay type: ADME, organism-based; conditions: in vivo, 0.5 h; procedure, shortened: as §1
Kidney [30] = assay: Biodistribution in ddY mouse kidney at 13.2 to 20.6 kBq, iv measured at 30 mins by gamma counting analysis; assay type: ADME, organism-based; conditions: in vivo, 0.5 h; procedure, shortened: as §1
Pancreas [31] = assay: Biodistribution in ddY mouse pancreas at 13.2 to 20.6 kBq, iv measured at 60 mins by gamma counting analysis; assay type: ADME, organism-based; conditions: in vivo, 1 h; procedure, shortened: as §1
Spleen [32] = assay: Biodistribution in ddY mouse spleen at 13.2 to 20.6 kBq, iv measured at 2 mins by gamma counting analysis; assay type: ADME, organism-based; conditions: in vivo; procedure, shortened: as §1
Kidney [33] = assay: Biodistribution in ddY mouse kidney at 13.2 to 20.6 kBq, iv measured at 10 mins by gamma counting analysis; assay type: ADME, organism-based; conditions: in vivo; procedure, shortened: as §1
Stomach [34] = assay: Biodistribution in ddY mouse stomach at 13.2 to 20.6 kBq, iv measured per organ at 2 mins by gamma counting analysis; assay type: ADME, organism-based; conditions: in vivo; procedure, shortened: as §2
Spleen [35] = assay: Biodistribution in ddY mouse spleen at 13.2 to 20.6 kBq, iv measured at 60 mins by gamma counting analysis; assay type: ADME, organism-based; conditions: in vivo, 1 h; procedure, shortened: as §1
Intestine [36] = assay: Biodistribution in ddY mouse intestine at 13.2 to 20.6 kBq, iv measured at 10 mins by gamma counting analysis; assay type: ADME, organism-based; conditions: in vivo; procedure, shortened: as §1
Brain [37] = assay: Biodistribution in ddY mouse brain at 13.2 to 20.6 kBq, iv measured at 2 mins by gamma counting analysis; assay type: ADME, organism-based; conditions: in vivo; procedure, shortened: as §1
Pancreas [38] = assay: Biodistribution in ddY mouse pancreas at 13.2 to 20.6 kBq, iv measured at 2 mins by gamma counting analysis; assay type: ADME, organism-based; conditions: in vivo; procedure, shortened: as §1
Brain [39] = assay: Biodistribution in ddY mouse brain at 13.2 to 20.6 kBq, iv measured at 60 mins by gamma counting analysis; assay type: ADME, organism-based; conditions: in vivo, 1 h; procedure, shortened: as §1
Lung [40] = assay: Biodistribution in ddY mouse lung at 13.2 to 20.6 kBq, iv measured at 10 mins by gamma counting analysis; assay type: ADME, organism-based; conditions: in vivo; procedure, shortened: as §1
Liver [41] = assay: Biodistribution in ddY mouse liver at 13.2 to 20.6 kBq, iv measured at 2 mins by gamma counting analysis; assay type: ADME, organism-based; conditions: in vivo; procedure, shortened: as §1
Stomach [42] = assay: Biodistribution in ddY mouse stomach at 13.2 to 20.6 kBq, iv measured per organ at 60 mins by gamma counting analysis; assay type: ADME, organism-based; conditions: in vivo, 1 h; procedure, shortened: as §2
[43] = target: Microtubule-associated protein tau (Homo sapiens, UniProt P10636); assay: Binding affinity to recombinant human tau (441 amino acid residues) aggregates expressed in Escherichia coli assessed as apparent dissociation constant after 30 mins by fluorescence spectroscopic analysis; conditions: read-out: Kd(app)
Procedure, shortened: (§3)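 Tau: human 441-aa tau expressed in E. coli, aggregated at 1 mg/mL in MES buffer pH 6.8 with 0.1 mg/mL heparin, 37 °C for 3 days with shaking. Abeta1-42 aggregated at 0.25 mg/mL in PBS pH 7.4, 37 °C for 42 h with shaking. Aggregates at final 10 µg/mL were incubated with ligand (final 0.02–10 µM) for 30 min at room temperature. Apparent Kd was taken from fluorescence saturation curves at ex 440 nm, em 510 nm (tau) or em 480 nm (Abeta). Mean ± SEM of six independent experiments.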

[44] = target: Amyloid-beta precursor protein (Homo sapiens, UniProt P05067); assay: Binding affinity to amyloid beta (1 to 42) (unknown origin) aggregates assessed as apparent dissociation constant after 30 mins by fluorescence spectroscopic analysis; conditions: read-out: Kd(app); procedure, shortened: as §3
Homo sapiens = species: Homo sapiens; assay: Selectivity ratio of Kd(app) for amyloid beta (1 to 42) (unknown origin) aggregates to Kd(app) for recombinant human tau (441 amino acid residues) aggregates
Procedure, shortened: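 Human 441-aa tau, expressed in E. coli, was aggregated at 1 mg/mL (MES pH 6.8, 0.1 mg/mL heparin, 37 °C, 3 days, shaking). Aβ1–42 was aggregated at 0.25 mg/mL (PBS pH 7.4, 37 °C, 42 h). Aggregates were incubated 30 min at room temperature with ligand, and fluorescence read at ex 440 nm, em 510 nm (tau) or 480 nm (Aβ). Apparent Kd came from saturation curves over six independent experiments, and the ratio is Kd(Aβ)/Kd(tau).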

Chain of Amyloid-beta precursor protein (P05067 whole entry): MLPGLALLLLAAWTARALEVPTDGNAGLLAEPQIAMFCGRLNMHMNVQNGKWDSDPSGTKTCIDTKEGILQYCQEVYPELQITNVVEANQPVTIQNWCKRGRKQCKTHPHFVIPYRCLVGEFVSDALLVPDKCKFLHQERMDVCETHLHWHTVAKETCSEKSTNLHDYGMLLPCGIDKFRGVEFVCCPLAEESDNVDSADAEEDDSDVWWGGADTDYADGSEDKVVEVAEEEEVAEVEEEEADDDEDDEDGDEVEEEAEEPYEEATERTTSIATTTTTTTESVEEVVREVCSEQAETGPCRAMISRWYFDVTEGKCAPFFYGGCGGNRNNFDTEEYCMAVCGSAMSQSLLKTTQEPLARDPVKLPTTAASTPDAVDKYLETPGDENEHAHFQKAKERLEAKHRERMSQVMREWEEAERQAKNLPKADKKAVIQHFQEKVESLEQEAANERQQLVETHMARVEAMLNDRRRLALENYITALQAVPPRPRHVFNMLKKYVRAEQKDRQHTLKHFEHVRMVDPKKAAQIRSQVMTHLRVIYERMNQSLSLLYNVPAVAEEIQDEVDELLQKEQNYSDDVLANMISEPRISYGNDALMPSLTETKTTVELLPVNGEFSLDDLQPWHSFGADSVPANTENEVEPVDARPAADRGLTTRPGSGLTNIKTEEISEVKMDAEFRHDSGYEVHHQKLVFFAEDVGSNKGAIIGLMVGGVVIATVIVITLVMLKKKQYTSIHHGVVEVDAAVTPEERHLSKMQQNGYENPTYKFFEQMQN
Chain of Microtubule-associated protein tau (P10636 whole entry): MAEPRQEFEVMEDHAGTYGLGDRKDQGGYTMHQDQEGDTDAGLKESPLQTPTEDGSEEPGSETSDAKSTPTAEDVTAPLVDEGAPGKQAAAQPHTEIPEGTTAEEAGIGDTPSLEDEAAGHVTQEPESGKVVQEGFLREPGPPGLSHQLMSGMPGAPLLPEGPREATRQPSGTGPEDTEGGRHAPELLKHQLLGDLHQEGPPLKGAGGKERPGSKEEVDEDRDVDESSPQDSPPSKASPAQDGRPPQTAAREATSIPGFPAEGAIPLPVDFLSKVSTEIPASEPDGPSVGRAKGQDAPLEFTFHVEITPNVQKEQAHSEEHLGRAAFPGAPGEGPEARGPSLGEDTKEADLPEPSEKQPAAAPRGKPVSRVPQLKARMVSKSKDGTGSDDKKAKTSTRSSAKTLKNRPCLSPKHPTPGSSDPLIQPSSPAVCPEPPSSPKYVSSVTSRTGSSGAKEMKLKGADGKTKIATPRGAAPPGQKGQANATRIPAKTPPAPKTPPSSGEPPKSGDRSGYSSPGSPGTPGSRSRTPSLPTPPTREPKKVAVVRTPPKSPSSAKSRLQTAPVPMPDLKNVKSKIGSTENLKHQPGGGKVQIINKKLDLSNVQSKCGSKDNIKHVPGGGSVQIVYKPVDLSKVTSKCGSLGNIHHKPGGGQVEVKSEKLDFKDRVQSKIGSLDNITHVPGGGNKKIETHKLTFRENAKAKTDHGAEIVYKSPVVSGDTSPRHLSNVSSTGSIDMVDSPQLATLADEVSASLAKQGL

Nc1ccc(/C=C/c2nc3ccc([125I])cc3[nH]2)cc1
Drug uptake (Liver [1]): 29.9 % ID/g
Drug uptake (Intestine [2]): 27.4 % ID/g
Drug uptake (Blood [3]): 1.57 % ID/g
Drug uptake (Spleen [4]): 4.87 % ID/g
Drug uptake (Blood [5]): 2.72 % ID/g
Drug uptake (Pancreas [6]): 0.69 % ID/g
Drug uptake (Stomach [7]): 4.13 %ID
Drug uptake (Lung [8]): 9.09 % ID/g
Drug uptake (Blood [9]): 1.24 % ID/g
Drug uptake (Blood [10]): 5.94 % ID/g
Drug uptake (Brain [11]): 0.26 % ID/g
logP at 2 min [12]: 1.88
Ratio (Brain [13]): 26.7
Drug uptake (Heart [14]): 2.84 % ID/g
Drug uptake (Intestine [15]): 4.09 % ID/g
Drug uptake (Liver [16]): 15.6 % ID/g
Drug uptake (Intestine [17]): 22.1 % ID/g
Drug uptake (Pancreas [18]): 1.93 % ID/g
Drug uptake (Stomach [19]): 3.6 %ID
Drug uptake (Heart [20]): 8.31 % ID/g
Drug uptake (Lung [21]): 1.44 % ID/g
Drug uptake (Brain [22]): 1.4 % ID/g
Drug uptake (Spleen [23]): 2.71 % ID/g
Drug uptake (Liver [24]): 19.3 % ID/g
Drug uptake (Kidney [25]): 3.25 % ID/g
Drug uptake (Heart [26]): 1.48 % ID/g
Drug uptake (Kidney [27]): 10.6 % ID/g
Drug uptake (Heart [28]): 1.13 % ID/g
Drug uptake (Lung [29]): 1.62 % ID/g
Drug uptake (Kidney [30]): 2.54 % ID/g
Drug uptake (Pancreas [31]): 1.43 % ID/g
Drug uptake (Spleen [32]): 5.5 % ID/g
Drug uptake (Kidney [33]): 5.04 % ID/g
Drug uptake (Stomach [34]): 1.7 %ID
Drug uptake (Spleen [35]): 2.46 % ID/g
Drug uptake (Intestine [36]): 13.7 % ID/g
Drug uptake (Brain [37]): 3.2 % ID/g
Drug uptake (Pancreas [38]): 4.99 % ID/g
Drug uptake (Brain [39]): 0.12 % ID/g
Drug uptake (Lung [40]): 3.55 % ID/g
Drug uptake (Liver [41]): 29.4 % ID/g
Drug uptake (Stomach [42]): 4.37 %ID

Nc1ccc(/C=C/c2nc3ccc(I)cc3[nH]2)cc1
Kd [43]: 2360 nM
Kd [44]: 900 nM
Selectivity ratio (Homo sapiens): 0.38
